The values that follow come from ChEMBL document CHEMBL3120065, “Antifungal ether diglycosides from Matayba guianensis Aublet” (Bioorg Med Chem Lett, 2014).

One test concerns Candida parapsilosis. Put plainly: Antifungal activity against Candida parapsilosis ATCC 22019 assessed as growth inhibition by microdliution method. The format is functional. The note with it: Lodderomyces parapsilosis.
The test system of the next test is PBMC. The test can be described thus: Cytotoxicity against human PBMC assessed as cell viability after 72 hrs by MTT assay. The format is cell-based. A digest of the protocol:
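Normal proliferating human peripheral blood mononuclear cells exposed to compound for 72 h; viability read by MTT; result given as IC50.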
Background: Tetrazolium assays rely on reduction of a dye to a coloured formazan, in cell work by metabolically active cells.

Test [1] can be described thus: Selectivity index, ratio of IC50 for human PBMC to MIC for Candida parapsilosis ATCC 22019.
Another test deals with Plasmodium falciparum. Put plainly: Antiplasmodial activity against Plasmodium falciparum assessed as growth inhibition. The format is functional, organism-based.

≈ marks a conversion by molar mass, not a printed value.

In the case of `CCC(C)n1ncn(-c2ccc(N3CCN(c4ccc(OCC5COC(Cn6cncn6)(c6ccc(Cl)cc6Cl)O5)cc4)CC3)cc2)c1=O` (stereo not drawn) [ITRACONAZOLE], the MIC – broadly, the least concentration at which growth counts as inhibited – in the test on Candida parapsilosis is 0.71 µM. Further, the IC50 (commonly the concentration that gives 50% inhibition) in the test on PBMC was found to be 1.53 µM.

For `OC(Cn1cncn1)(Cn1cncn1)c1ccc(F)cc1F` [FLUCONAZOLE], the MIC with Candida parapsilosis was 0.2 µM. In the test with PBMC, the IC50 was above 16.3 µM.

With `CCCCCCCCCCCCCCCCO[C@@H]1O[C@H](CO)[C@@H](O)[C@H](O)[C@H]1O[C@@H]1O[C@@H](C)[C@H](OC(C)=O)[C@@H](OC(C)=O)[C@H]1O`, in test [1], the “Selectivity Index” value amounted to 12.5. Besides, in the test with Candida parapsilosis, the MIC worked out at 3.15 µM. Moreover, the IC50 in the test with PBMC was above 39.4 µM.

Regarding `CCCCCCCCCCCCCCCCO[C@@H]1O[C@H](CO)[C@@H](O)[C@H](O)[C@H]1O[C@@H]1O[C@@H](C)[C@H](OC(C)=O)[C@@H](O)[C@H]1OC(C)=O`, in the test with Candida parapsilosis, the MIC amounted to 6.31 µM. For the same molecule, the IC50 in the test on PBMC is above 39.4 µM.

Regarding `C[C@@H]1[C@H](O)[C@@H](C)/C=C/C=C/C=C/C=C/C=C/C=C/C=C/[C@H](O[C@@H]2O[C@H](C)[C@@H](O)[C@H](N)[C@@H]2O)C[C@@H]2O[C@](O)(C[C@@H](O)C[C@@H](O)[C@H](O)CC[C@@H](O)C[C@@H](O)CC(=O)O[C@H]1C)C[C@H](O)[C@H]2C(=O)O` [AMPHOTERICIN B], the MIC with Candida parapsilosis stood at 4.33 µM. In addition, the IC50 with PBMC is above 5.41 µM.

As to `CCCCCCCCCCCCCCCCO[C@@H]1O[C@H](COC(=O)CCCCCCCCCCCCCCC)[C@@H](O)[C@H](O)[C@H]1O[C@@H]1O[C@@H](C)[C@H](OC(C)=O)[C@@H](OC(C)=O)[C@H]1OC(C)=O`, the IC50 in the test on Plasmodium falciparum came out at 4.7 µg/mL (≈ 5.14 µM).

For `CCCCCCCCCCCCCCCCO[C@@H]1O[C@H](COC(C)=O)[C@@H](O)[C@H](O)[C@H]1O[C@@H]1O[C@@H](C)[C@H](OC(C)=O)[C@@H](OC(C)=O)[C@H]1OC(C)=O`, the IC50 in the test with Plasmodium falciparum stood at 15.7 µg/mL (≈ 21.8 µM).

For `COc1cccc2c1C(=O)c1c(O)c3c(c(O)c1C2=O)C[C@@](O)(C(=O)CO)C[C@@H]3O[C@H]1C[C@H](N)[C@H](O)[C@H](C)O1` [DOXORUBICIN], the IC50 with PBMC was found to be 1.7 µM.

As to `CCCCCCCCCCCCCCCCO[C@@H]1O[C@H](COC(C)=O)[C@@H](OC(C)=O)[C@H](O)[C@H]1O[C@@H]1O[C@@H](C)[C@H](OC(C)=O)[C@@H](OC(C)=O)[C@H]1OC(C)=O`, the IC50 with Plasmodium falciparum stood at 7.1 µg/mL (≈ 9.33 µM).

Take `CCCCCCCCCCCCCCCCO[C@@H]1O[C@H](COC(C)=O)[C@@H](O)[C@H](OC(C)=O)[C@H]1O[C@@H]1O[C@@H](C)[C@H](OC(C)=O)[C@@H](OC(C)=O)[C@H]1OC(C)=O`: the IC50 in the test with Plasmodium falciparum stood at 13 µg/mL (≈ 17.1 µM).

With `CCCCCCCCCCCCCCCCO[C@@H]1O[C@H](CO)[C@@H](O)[C@H](O)[C@H]1O[C@@H]1O[C@@H](C)[C@H](OC(C)=O)[C@@H](OC(C)=O)[C@H]1OC(C)=O`, the MIC in the test on Candida parapsilosis was 189 µM. Also, the IC50 in the test with PBMC came to 25.4 µM.
